Bioassay records: PubChem, several laboratories
HUVEC prolif 384 – blocks proliferation of human endothelial cells | HUVEC proliferation, CellTiter-Glo luminescence, 72 h; stronger effect = lower value | viability, % at 10 µM (by protocol) | 86,000 compounds, 1.1% hits | AID 648;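 active = viability at or below 30%; inactive = viability above 30%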
Jurkat viability – cytotoxicity toward Jurkat cells | Jurkat E6.1 viability, ATP luminescence, 48 h | inhibition, % at 4 µM | 56,000 compounds, 1.2% hits;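 active = inhibition above the mean inhibition of all tested compounds plus 3 SD, cut at about 28% in these data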
Lung fibro prol – blocks proliferation of human lung fibroblasts. LL 47 human lung fibroblast viability, ATP luminescence; stronger effect = lower value. viability, % at 10 µM. 85,000 compounds, 1.1% hits. AID 719;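 active = viability at or below 50% in the single dose screen; inactive = viability above 50%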;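 also: compound exposure lasted 72 h before the ATP readout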
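Test system: LL 47 human lung fibroblasts; Quantity: 1,150 cells/well; Buffer or medium: IMEM plus 15% FBS; Dosing: tenfold compound dosing solution, DMSO at 0.1%; Timing: overnight cell rest, 72 h compound treatment at 37 °C; Detection: ATP-based CellTiter-Glo luminescent readout; Read-out basis: viability percentage against median untreated-cell control; Controls: cell-only wells, no compound.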
H69AR growth 86K – blocks growth of human H69AR lung tumor cells | H69AR lung tumor viability, ATP luminescence, 72 h; stronger effect = lower value | viability, % at 10 µM | 85,000 compounds, 6% hits;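 active = viability at or below 40%; inactive = viability above 40%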;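 also: multidrug resistant small cell line overexpressing MRP-1 efflux transporter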
Numbers stand for hits; 0 = inactive; - = not tested or not shown. The list is not random: actives were taken first. Their share in the collection is about 6.6%.

SMILES	HUVEC prolif 384	Jurkat viability	Lung fibro prol	H69AR growth 86K
Oc1ccccc1C1Nc2cccc3cccc(c23)N1	0	0	0	33.7
Cn1nc(-c2ccc(Cl)cc2)c2cc(C(=O)NCCCN3CCOCC3)sc21	2.9	0	39	0
Cc1ccc(Cl)cc1N1CCN(C(=O)Cc2cn(C)c3ccccc23)CC1	0	-	0	33.9
Cc1cc(NC(=O)CN2CCC(n3nnc4cc(C(F)(F)F)ccc43)CC2)no1	0	0	0	0
Oc1ccc(N=Cc2ccc(O)c(O)c2)cc1	-	34.5	-	-
c1ccc(-c2nc(N3CCCCCC3)nc(-n3ccnc3)n2)cc1	0	0	0	0.9
CCOC(=O)Cn1c2c(c(=N)c3c1CCC3)CCC2	0	0	0	0
O=S(=O)(/N=C(/Sc1ccccc1)c1ccccc1)c1ccccc1	0	-	0	26
CCOc1cc2[nH]c(=S)n(CCc3ccc(OC)c(OC)c3)c(=O)c2cc1OCC	16	-	17	3.0
CCOC(=O)c1[nH]c2c(c1C)C(=O)CC(c1ccco1)C2 (centres undefined)	0	100	0	0
CN1CCN(c2nc(Nc3cccc(C(F)(F)F)c3)nc(N3CCOCC3)n2)CC1	9.8	0	-	0
Cc1ccc2c(c1)nnn2C1CCN(CC(=O)Nc2ccc3c(c2)OCCO3)CC1	0	0	0	0
CC1(C)CC(=O)CC(C2(O)C(=O)N(Cc3ccccc3)c3ccccc32)O1 (centres undefined)	0	0	0	29
COc1ccc(C2CCCN2C(=O)Nc2ccc(F)cc2)cc1OC (centres undefined)	0	0	0	0
Cc1nc(Sc2nnnn2C)c2c3c(sc2n1)CCC3	0	0	33	23
CCNC(=O)Cn1cc(C#N)c2ccccc21	0	-	0	0
CCc1cccc(Nc2cc(C)nc3ncnn23)c1	0	0	0	0
CN(c1ccccc1)c1nc(-n2ccnc2)nc(-n2ccnc2)n1	0	0	0	32
CCOCCCNC(=O)CCSc1ccc(C)cc1	0	-	0	0
COC(=O)C1=C(C)NC(C)=C(C(=O)OC)C1c1cc2ccc(C)cc2[nH]c1=O	0	0	0	20
CCOC(=O)c1c(NC(=O)CSc2nnc(CNC(=O)c3ccco3)n2C)sc2c1CCC2	0	-	0	-
CCOC(=O)N1CCC(NC(=O)Cn2nc(Cc3ccncc3)c3ccccc3c2=O)CC1	0	0	0	0
Cc1ccc(-c2nc3cccnc3s2)cc1NS(=O)(=O)c1ccc2c(c1)OCCO2	0	-	0	21
CC1=C(C(=O)Nc2cc(-c3cccc(F)c3)[nH]n2)C2(CCCCC2)OC1=O	0	0	0	32
CN1CCN(C(=O)c2cc3c(n(-c4ccccc4)c2=O)CC(C)(C)CC3=O)CC1	0	0	0	0
SMILES	HUVEC prolif 384	Jurkat viability	Lung fibro prol	H69AR growth 86K
COc1cccc(-c2nc(NCCN3CCOCC3)c3ccccc3n2)c1O	0	-	0	8.3
Cc1c(NC2=C(Cl)C(=O)N(c3ccccc3)C2=O)c(=O)n(-c2ccccc2)n1C	0	0	0	4.8
CC(C)COC(=O)C1C2C=CC3(CN(C4CCCC4)C(=O)C13)O2 (centres undefined)	0	0	0	0
COC(=O)c1cc(=O)n(CCc2ccccc2F)c(=Nc2ccc(F)c(Cl)c2)s1	8.9	-	15.9	1.5
O=C(c1ccccc1F)N(Cc1ccc2c(c1)OCO2)Cc1cc2cc3c(cc2n2nnnc12)OCO3	0	-	0	0
CC(=O)N1CCc2cc(S(=O)(=O)NCCN3CCC(C)CC3)ccc21	0	-	0	0
COc1ccccc1OCc1ccc(C(=O)NCC2CCCO2)o1 (centres undefined)	0	-	0	0
CCN(Cc1ccccc1)C(=O)CCCOc1ccccc1	0	0	0	0
Cc1ccc(NC(=O)CC2S/C(=N/c3nccs3)N(C)C2=O)c(C)c1 (centres undefined)	0	-	0	0
COC(=O)C1=C(C)NC(=O)C1(NS(=O)(=O)c1ccc(NC(C)=O)cc1)C(F)(F)F (centres undefined)	0	-	0	0
COc1ccc(-c2noc(CSc3nnc(Cc4ccccc4)n3-c3ccc(Cl)cc3)n2)cc1	0	-	0	13
Cn1c(C(=O)NCCCN2CCc3ccccc3C2)cc2c(=O)n(C)c3ccccc3c21	0	-	0	35
CCc1cc(=O)oc2cc(OCC(N)=O)c(Cl)cc12	0	-	0	0
O=C(NC1CCCCC1)N(Cc1cc2cc3c(cc2[nH]c1=O)OCCO3)C1CCCCC1	0	-	0	36
N#Cc1ccc2ccn(CC(=O)NCc3ccccc3)c2c1	0	0	0	36
CCN1C(=O)/C(=C2\SC(=S)N(CCCOC)C2=O)c2ccccc21	0	0	0	31
CCn1c(SCC(=O)OCC(=O)N2c3ccccc3NC(=O)C2(C)C)nnc1-c1ccco1	0	0	0	0
CCOC(=O)N1CCC(NC(=O)c2ccc3c(c2)N(Cc2ccccc2)CCS3)CC1	0	-	0	0
O=C(Nc1cccc(C(F)(F)F)c1)c1ccc2nc(-c3ccco3)c(-c3ccco3)nc2c1	0	-	0	32
S=c1[nH]nc(COc2ccc(Cl)cc2)n1C1CCCCC1	0	-	0	0
Cc1ccccc1OCC(=O)NCCN(C)C	0	0	0	0
CC(C)Nc1nc(NC(C)(C)C)nc(Oc2ccc(=O)n(-c3ccccc3)n2)n1	0	-	0	0
Cc1nn(-c2ccccc2)c2nc(-c3ccncc3)cc(C(=O)NCc3ccco3)c12	0	0	0	31
O=C1c2ccccc2C(Nc2ccc3c(c2)OCCO3)N1Cc1ccccc1 (centres undefined)	0	0	0	0
CC(=O)Nc1ccc(S(=O)(=O)n2cnc3cc(C)c(C)cc32)cc1	0	28	0	0
SMILES	HUVEC prolif 384	Jurkat viability	Lung fibro prol	H69AR growth 86K
N#CC1=C(N)C(C#N)(C#N)C(c2cccnc2)C2CN(C(=O)OCc3ccccc3)CC=C12 (centres undefined)	0	-	0	11.4
Cc1c(CN(C)C(=O)c2sc3cc(Cl)ccc3c2Cl)cnn1C	21	-	0	0
Cc1c(C=O)c(C=O)c(C)n1Cc1ccccc1	0	-	48	38
COC(=O)C(C(=O)Nc1ccccc1C)C1CCCC1 (centres undefined)	0	0	-	0
Cn1nnnc1Sc1nc(-c2cccnc2)nc2ccccc12	0	0	12	0.0
COc1ccc(C2=CC(c3ccc(OC)c(OC)c3)n3nnnc3N2)c(OC)c1 (centres undefined)	0	0	0	28
COc1ccc(CNC(=O)C(C#N)c2nc3ccccc3nc2N2CCCC2)cc1 (centres undefined)	0	0	0	34
Cc1ccc2cc(CN(Cc3ccco3)C(=O)c3cccs3)c(=O)[nH]c2c1	0	92.5	0	21.0
O=C(CSc1nc2ccccc2s1)Nc1ncccn1	0	0	0	0
COc1ccc(C(=O)Nc2nc3c(s2)Cc2cc(OC)ccc2-3)cc1	0	-	0	0
O=C1C2C3C=CC(C3)C2C(=O)N1c1cccc(-c2nc3ccccc3o2)c1 (centres undefined)	0	0	0	0
CC(NC(=O)OC1CCCCC1)N1C(=O)C2C3C=CC(C3)C2C1=O (centres undefined)	0	0	0	0
CCOc1cc(C2NC(=O)NC(O)(C(F)(F)F)C2C(=O)c2ccc(OC)cc2)ccc1O (centres undefined)	0	0	0	0
Cc1ccc(S(=O)(=O)N2CCCN(S(=O)(=O)c3ccc4ccccc4c3)CC2)cc1	0	-	0	0
CN1CCN(C2=Cc3cc(Cl)ccc3Sc3cc(F)ccc32)CC1	4.9	-	0	0
